Screening results: PubChem, Broad Institute
rRNA inh HTS – reduced GFP signal of wild-type E. coli, primary screen, bacterial rRNA inhibitor project, GFP/RFP fluorescence, OD600, single point. AID 720706, 2013. E. coli WT GFP vs humanized-ribosome RFP mutants, 24 h; active compounds read low; DMSO median 0, no signal -100. GFP signal change (wild-type ribosome), % (concentration not given with the values). 350,000 compounds, 1.6% hits;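 active means significant combined selectivity score with lowered wild-type GFP, culture density cut under 30%, mutant RFP and density less affected; inactive means any of these conditions unmet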
SR-BI uptake up – activators of SR-BI mediated DiI-HDL uptake, primary screen, ldlA[mSR-BI] CHO cells, DiI fluorescence | 320,000 compounds, 0.096% hits | 3 h; 100 = double the neutral-control signal | activation, % at 12.5 µM;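 active means mean replicate activation of at least 60% and every replicate at or above 60%; inconclusive means mean or all-replicate condition met, but not both; inactive means mean below 60% and not all replicates reaching 60%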
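System: LDL receptor-deficient CHO ldlA cells overexpressing murine SR-BI | Timing: 3 h uptake period with compound, 37 °C | Medium: HEPES-buffered (25 mM, pH 7.4) F12 plus 0.5% BSA | Dosing: Single-point compound dose | Signal: Bottom-read fluorescence, 550/595 nm | Read-out: Retained DiI signal reflecting DiI-HDL uptake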
SR-BI DiI inh – inhibitors of SR-BI mediated HDL lipid uptake, primary screen, ldlA[mSR-BI] cells, fluorescence, single point; ldlA[mSR-BI] CHO cells, DiI-HDL uptake fluorescence, 3 h; Scavenger receptor class B member 1 (Mus musculus), Q61009; 320,000 compounds, 0.96% hits; inhibition, % at 12.5 µM;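 active means mean replicate inhibition of at least 70% and a set share of replicates each scoring 70 or more; inconclusive means meets just one of the two criteria; inactive means fails both criteria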
Target sequence (Q61009 whole entry, looked up): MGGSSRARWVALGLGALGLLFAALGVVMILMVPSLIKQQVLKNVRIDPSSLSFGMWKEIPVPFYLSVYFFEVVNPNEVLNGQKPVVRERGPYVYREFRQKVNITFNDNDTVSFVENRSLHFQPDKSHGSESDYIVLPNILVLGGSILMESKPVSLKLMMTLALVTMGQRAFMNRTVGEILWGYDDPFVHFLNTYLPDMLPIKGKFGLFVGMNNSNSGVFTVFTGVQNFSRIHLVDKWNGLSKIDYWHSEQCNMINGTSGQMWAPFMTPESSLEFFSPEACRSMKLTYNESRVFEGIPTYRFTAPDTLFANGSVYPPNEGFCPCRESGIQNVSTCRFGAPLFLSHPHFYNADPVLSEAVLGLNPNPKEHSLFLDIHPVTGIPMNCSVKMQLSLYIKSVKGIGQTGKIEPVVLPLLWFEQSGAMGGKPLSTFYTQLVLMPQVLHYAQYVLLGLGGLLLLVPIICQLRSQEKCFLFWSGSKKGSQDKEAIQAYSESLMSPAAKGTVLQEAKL
Xi reactivation – activators of inactive X chromosome reactivation, primary screen, imaging, XiGFP fibroblasts, GFP high-content imaging, set 2. XiGFP mouse fibroblasts, % GFP-positive cells imaging, 3 d; cells co-treated with 5-aza-dC sensitizer; scaled so ellipticine positive control = 100%. activation, % at 7.58 µM. 360,000 compounds, 0.055% hits. AID 743238, 2013;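 active means mean normalized replicate activation at least 10% and every replicate at or above 10%; inconclusive means only one of the two criteria met; inactive means mean below 10% and not all replicates reach 10%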
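Material: XiGFP fibroblasts, SV40-immortalized; Buffer or medium: DMEM containing 5-aza-dC; Compound dosing: single point; Times: 3 days compound exposure.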
dFosB act-1 – activators of delta FosB homodimer, primary screen, biochemical, fluorescence polarization, TAMRA-CDK5 oligo, single point; activation, % at 25 µM; 340,000 compounds, 0.99% hits; Protein FosB (Mus musculus), P13346; purified delta FosB; percent of positive-control signal above neutral wells;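 active means mean activation above about 17%, with every replicate also reaching it, limit read from the data, passing the limit was not always enough; inconclusive means only one of the two conditions met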
PvdQ acylase – P. aeruginosa PvdQ acylase inhibitors, primary screen, biochemical, fluorescence, plate reader and imaging, single point | PvdQ acylase [Pseudomonas aeruginosa LESB58] | purified PvdQ acylase | inhibition, % at 10 µM | 340,000 compounds, 0.063% hits | AID 488965, 2010; in the data active means inhibition above about 30%, passing the limit was not always enough; inconclusive means no clear call, values can overlap the other calls
DiI quencher – counter-screen for SR-BI lipid transfer inhibitors: DiI fluorescence quenchers. AID 540326. 470 compounds, 20% hits. shares compounds with SR-BI DiI inh. cell-free DiI-HDL fluorescence quenching, 30 min. AC50, µM (top dose mostly 35 µM);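 active means quenching, a falling signal, with AC50 below a set limit tied to the top valid dose, actives reach about 32 µM in these data; inconclusive means no clear call, values can overlap the other calls; inactive means rising signal, and the rest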
dFosB act-2 – activators of mouse delta FosB DNA binding, confirmation, biochemical, fluorescence polarization, TAMRA-CDK5 oligo, cherry-picked samples; 2,400 tested, under 10 active; purified delta FosB; normalised: neutral wells 0, positive control 100; shares compounds with dFosB act-1; AID 588690, 2011; activation, % at 24.9 µM;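 active means highest replicate activation at or above 34% and every replicate reaching that threshold; inconclusive means meets only one of the two criteria; inactive means meets neither criterion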;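 further: higher polarization means more probe DNA bound by delta FosB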
A number is an active result; n = inactive; u = inconclusive; x = not tested or not shown. Rows were chosen to be rich in hits. Some 2.6% of all compounds tested hit in one or more screens of this group.

SMILES	rRNA inh HTS	SR-BI uptake up	SR-BI DiI inh	Xi reactivation	dFosB act-1	PvdQ acylase	others
CC(C)(C)c1ccc(S(=O)(=O)N2CC3CC(C2)c2cccc(=O)n2C3)cc1 (configuration not stated)	n	n	n	x	n	n	DiI quencher=n
CC(C)N1CC=C(c2c[nH]c3ccccc23)CC1	x	n	n	x	n	n
NCCNc1ccc([N+](=O)[O-])c2cccnc12	n	n	n	n	16	n	dFosB act-2=n
CC(C)(C)n1nnnc1C(C1CC1)N1CCC2(CC1)C(=O)NCN2c1ccccc1 (configuration not stated)	-15.6	x	x	n	x	x
Oc1ccccc1CN(CCc1ccccc1)Cc1ccccc1	-26	n	n	n	n	n
COc1ccc(CN2C(=O)NC(=O)/C(=C/c3ccc(OC)c(OC)c3OC)C2=O)cc1	n	380	n	n	n	n
N#CC1=C(N)Oc2c(c(=O)oc3ccccc23)C1c1ccc([N+](=O)[O-])o1 (configuration not stated)	n	n	n	n	n	n
O=C(Nc1ccccc1F)OC1CN2CCC1CC2 (configuration not stated)	n	n	84	n	n	n	DiI quencher=n
COC(=O)C1=C(c2ccc(OCc3ccccc3)cc2)C[C@@H]2CC[C@H]1N2C(=O)NCc1ccccc1OC	n	x	x	n	x	x
O=C(c1cc(F)ccc1F)C1CCCN(Cc2cc(Cl)ccc2O)C1 (configuration not stated)	n	n	n	n	n	n
O=[N+]([O-])c1ccc(N2CCCCCC2)c2ncccc12	n	n	n	n	n	n
COC(=O)C1=C(c2ccc(-c3ccccc3)c(F)c2)C[C@@H]2CC[C@H]1N2C(=O)NCc1ccco1	n	n	n	n	n	n
CCCCCCn1c(=O)c(C(=O)Nc2cnccn2)c(O)c2ccccc21	n	n	82	n	n	n	DiI quencher=n
CCCCCCOc1ccc(CN2CCN(C)CC2)cc1	-25.2	n	n	x	n	n
O=C(CNC(=O)c1ccc(Br)cc1)Nc1ccc(Br)cc1C(=O)c1ccccc1	n	n	n	n	n	n
CC(C)C[C@H]1COc2cccc(N3CCN(C)CC3)c2S(=O)(=O)N1	n	x	x	n	x	x
O=C(C1CCC(=O)N1C1CCCCC1)N1CCC2(CC1)OCCO2 (configuration not stated)	n	n	n	x	n	n
Cc1cc(C)cc(-n2c(O)c(C=Nc3ccc(N4CCOCC4)cc3)c(=O)[nH]c2=S)c1	x	n	n	n	n	n
O=C(N/N=C/c1c(O)n(C2CCCCC2)c(=S)[nH]c1=O)c1ccccc1O	n	n	129.8	n	n	n
C[C@]12C=CC(=O)C=C1C=C[C@@H]1C2CC[C@]2(C)C(=O)CCC12 (some centres not stated)	-27.5	n	n	n	n	n
O=c1c2ccccc2nc(/C=C/c2ccccc2)n1-c1ccccc1O	n	n	n	n	n	n
